Test results: ChEMBL document CHEMBL1275449, “Potent in vitro antifungal activities of naturally occurring acetylenic acids” (Antimicrob Agents Chemother, 2008)
≈ marks a conversion by molar mass, not a printed value. Calls of active or inactive are those of the source. The rule behind the calls is not given here.

Key:
[1] = test system: Trichophyton rubrum; experiment: Antifungal activity against Trichophyton rubrum ATCC MYA-4438 at 16.5 uM after 5 days by CLSI method; assay type: functional, organism-based
[2] = test system: Cryptococcus neoformans; experiment: Antifungal activity against Cryptococcus neoformans ATCC 90113 after 72 hrs by CLSI method; assay type: functional, organism-based; details: ATCC 90113, 72 h
Outline: (§1)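 SD broth replaced RPMI because growth in RPMI was poor; other CLSI conditions were kept. Inoculum was 1.5 × 10³ CFU/ml from colonies on SD agar, checked by plating. Twofold serial dilutions (11 concentrations) in 20% DMSO-saline were tested in duplicate. OD530 was read before and after incubation at 35°C for 72 h. Percent growth gave IC50; the MIC is the lowest concentration with no detectable growth.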

[3] = test system: Aspergillus flavus; experiment: Antifungal activity against Aspergillus flavus ATCC 204304 at 16.5 uM after 48 hrs by CLSI method; assay type: functional, organism-based
[4] = test system: Trichophyton rubrum; experiment: Antifungal activity against Trichophyton rubrum ATCC 10218 at 16.5 uM after 5 days by CLSI method; assay type: functional, organism-based
[5] = test system: Pichia kudriavzevii; experiment: Antifungal activity against Candida krusei ATCC 6258 after 48 hrs by CLSI method; assay type: functional, organism-based; details: ATCC 6258, 48 h
Outline: (§2)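 Candida inocula came from 24–72-h SD agar colonies suspended in saline. They were diluted by OD630 standard curve into RPMI 1640 (0.2% dextrose, 0.03% glutamine, 0.165 M MOPS, pH 7.0) to 1.5 × 10³ CFU/ml. Compounds were run as 11 twofold dilutions in 20% DMSO-saline, in duplicate, at 35°C for 48 h, with OD530 read before and after. Percent growth at the top concentration, IC50, MIC, and MFC (SD agar plating) were derived.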

[6] = test system: Candida albicans; experiment: Antifungal activity against Candida albicans ATCC 200955 after 48 hrs by CLSI method; assay type: functional, organism-based; details: ATCC 200955, 48 h
Outline: (§3)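 CLSI broth microdilution. Colonies from 24–72 h SD agar suspended in saline and sized by OD630 standard curve. Inoculum 1.5 × 10³ CFU/ml (final) in RPMI 1640 (0.2% dextrose, 0.03% glutamine, 0.165 M MOPS, pH 7.0). Twofold dilutions (11 levels) from 20% DMSO-saline, in duplicate. 35°C for 48 h, OD530 read before and after. IC50 fitted from % growth. MIC: no detectable growth. MFC: subculture onto SD agar.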

[7] = test system: Candida albicans; experiment: Antifungal activity against Candida albicans ATCC 14053 after 48 hrs by CLSI method; assay type: functional, organism-based; details: ATCC 14053, 48 h; outline: as §3
[8] = test system: Nakaseomyces glabratus; experiment: Antifungal activity against Candida glabrata ATCC 90030 after 48 hrs by CLSI methodCandida glabrata; assay type: functional, organism-based; details: ATCC 90030, 48 h; outline: as §2
[9] = test system: Candida albicans; experiment: Antifungal activity against Fluconazole resistant Candida albicans clinical isolate 17 after 48 hrs by CLSI method; assay type: functional, organism-based; outline: as §3
[10] = test system: Candida parapsilosis; experiment: Antifungal activity against Candida parapsilosis ATCC 22019 at 16.5 uM after 48 hrs by CLSI method; assay type: functional, organism-based
Outline: (§4)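 Yeast suspensions made from 3-5 colonies off 24-72 h SD agar plates in saline. They were diluted by OD630 standard curve in RPMI 1640 (0.2% dextrose, 0.03% glutamine, 0.165 M MOPS, pH 7.0) to 1.5 × 10³ CFU/ml. Twofold dilutions (11 concentrations, 20% DMSO-saline) run in duplicate. OD530 read before and after 35°C, 48 h. Line values are top test concentrations; no-growth endpoints give MIC/MFC.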

[11] = test system: Aspergillus fumigatus; experiment: Antifungal activity against Aspergillus fumigatus ATCC 90906 at 16.5 uM after 48 hrs by CLSI method; assay type: functional, organism-based
[12] = test system: Trichophyton rubrum; experiment: Antifungal activity against Trichophyton rubrum ATCC MYA-4438 by CLSI method; assay type: functional, organism-based
Outline: (§5)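 Growth scraped from 1- to 6-week-old potato dextrose slants and filtered through Miracloth. Diluted in 5% Alamar blue-RPMI 1640 (MOPS pH 7.0) to 2.7 × 10⁴ CFU/ml. Eleven twofold dilutions in duplicate. Fluorescence at 544 nm excitation/590 nm emission read before and after 35°C, 5 days. IC50 fitted from percent growth. MIC taken as no detectable growth; MFC from clear or blue wells plated on PD agar.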

[13] = test system: Trichophyton mentagrophytes; experiment: Antifungal activity against Trichophyton mentagrophytes ATCC 9533 by CLSI method; assay type: functional, organism-based; outline: as §5
[14] = test system: Trichophyton mentagrophytes; experiment: Antifungal activity against Trichophyton mentagrophytes ATCC MYA-4439 by CLSI method; assay type: functional, organism-based; outline: as §5
[15] = test system: Candida albicans; experiment: Antifungal activity against Fluconazole resistant Candida albicans clinical isolate 1 after 48 hrs by CLSI method; assay type: functional, organism-based; outline: as §3
[16] = test system: Candida tropicalis; experiment: Antifungal activity against Candida tropicalis ATCC 750 after 48 hrs by CLSI method; assay type: functional, organism-based; details: ATCC 750, 48 h; outline: as §4
[17] = test system: Candida parapsilosis; experiment: Antifungal activity against Candida parapsilosis ATCC 22019 after 48 hrs by CLSI method; assay type: functional, organism-based; details: Lodderomyces parapsilosis, ATCC 22019, 48 h; outline: as §4
[18] = test system: Candida albicans; experiment: Antifungal activity against Candida albicans ATCC 60193 after 48 hrs by CLSI method; assay type: functional, organism-based; details: ATCC 60193, 48 h; outline: as §3
[19] = test system: Candida albicans; experiment: Antifungal activity against Candida albicans ATCC 32354 after 48 hrs by CLSI method; assay type: functional, organism-based; details: ATCC 32354, 48 h; outline: as §3
[20] = test system: Aspergillus fumigatus; experiment: Antifungal activity against Aspergillus fumigatus ATCC 90906 after 48 h by CLSI method; details: ATCC 90906, 48 h
[21] = test system: Aspergillus fumigatus; experiment: Antifungal activity against Aspergillus fumigatus ATCC 204305 at 16.5 uM after 48 hrs by CLSI method; assay type: functional, organism-based
[22] = test system: Cryptococcus neoformans; experiment: Antifungal activity against Cryptococcus neoformans ATCC 66031 after 72 hrs by CLSI method; assay type: functional, organism-based; details: ATCC 66031, 72 h; outline: as §1
[23] = test system: Aspergillus niger; experiment: Antifungal activity against Aspergillus niger ATCC 16404 at 16.5 uM after 48 hrs by CLSI method; assay type: functional, organism-based
[24] = test system: Trichophyton mentagrophytes; experiment: Antifungal activity against Trichophyton mentagrophytes ATCC MYA-4439 at 16.5 uM after 5 days by CLSI method; assay type: functional, organism-based
[25] = test system: Candida albicans; experiment: Antifungal activity against Candida albicans ATCC 90028 after 48 hrs by CLSI method; assay type: functional, organism-based; details: ATCC 90028, 48 h; outline: as §3
[26] = test system: Trichophyton mentagrophytes; experiment: Antifungal activity against Trichophyton mentagrophytes ATCC 9533 at 16.5 uM after 5 days by CLSI method; assay type: functional, organism-based

CC[C@H](C)C[C@H](C)CCCCCCCCC(=O)N[C@H]1C[C@@H](O)[C@@H](NCCN)NC(=O)[C@@H]2[C@@H](O)CCN2C(=O)[C@H]([C@H](O)CCN)NC(=O)[C@H]([C@H](O)[C@@H](O)c2ccc(O)cc2)NC(=O)[C@@H]2C[C@@H](O)CN2C(=O)[C@H]([C@@H](C)O)NC1=O [CASPOFUNGIN]
Activity [1]: inactive | IC50 [2]: 400 nM | MFC [2]: 2.1 µM (≈ 2.3 µg/mL) | MIC [2]: 1 µM (≈ 1.09 µg/mL) | Activity [3]: inactive | Activity [4]: inactive | IC50 [5]: 100 nM | MFC [5]: 1 µM (≈ 1.09 µg/mL) | MIC [5]: 0.4 µM (≈ 0.437 µg/mL) | IC50 [6]: 50 nM | MFC [6]: 0.13 µM (≈ 0.142 µg/mL) | MIC [6]: 0.13 µM (≈ 0.142 µg/mL) | IC50 [7]: 50 nM | MFC [7]: 0.26 µM (≈ 0.284 µg/mL) | MIC [7]: 0.1 µM (≈ 0.109 µg/mL) | IC50 [8]: 50 nM | MFC [8]: 0.26 µM (≈ 0.284 µg/mL) | MIC [8]: 0.13 µM (≈ 0.142 µg/mL) | IC50 [9]: 40 nM | MFC [9]: 0.26 µM (≈ 0.284 µg/mL) | MIC [9]: 0.13 µM (≈ 0.142 µg/mL) | Activity [10]: inactive | Activity [11]: inactive | IC50 [12]: 60 nM | MIC [12]: 0.1 µM (≈ 0.109 µg/mL) | IC50 [13]: 300 nM | IC50 [14]: 200 nM | IC50 [15]: 50 nM | MFC [15]: 0.26 µM (≈ 0.284 µg/mL) | MIC [15]: 0.1 µM (≈ 0.109 µg/mL) | IC50 [16]: 60 nM | MFC [16]: 0.26 µM (≈ 0.284 µg/mL) | MIC [16]: 0.1 µM (≈ 0.109 µg/mL) | IC50 [17]: 200 nM | MIC [17]: 0.5 µM (≈ 0.547 µg/mL) | IC50 [18]: 30 nM | MFC [18]: 0.52 µM (≈ 0.569 µg/mL) | MIC [18]: 0.1 µM (≈ 0.109 µg/mL) | IC50 [19]: 70 nM | MFC [19]: 1.03 µM (≈ 1.13 µg/mL) | MIC [19]: 0.13 µM (≈ 0.142 µg/mL) | IC50 [20]: 200 nM | MIC [20]: 16.5 µM (≈ 18 µg/mL) | Activity [21]: inactive | IC50 [22]: 100 nM | MFC [22]: 1 µM (≈ 1.09 µg/mL) | MIC [22]: 0.5 µM (≈ 0.547 µg/mL) | Activity [23]: inactive | Activity [24]: inactive | IC50 [25]: 60 nM | MFC [25]: 0.26 µM (≈ 0.284 µg/mL) | MIC [25]: 0.19 µM (≈ 0.208 µg/mL) | Activity [26]: inactive
